Data reported in ChEMBL document CHEMBL4011643, “Triaryl Benzimidazoles as a New Class of Antibacterial Agents against Resistant Pathogenic Microorganisms” (J Med Chem, 2017).
≈ marks a conversion by molar mass, not a printed value. Calls of active or inactive are those of the source.

Experiments:
Enterococcus faecalis [1] = test: Antibacterial activity against vancomycin-resistant Enterococcus faecalis NCTC 12201 after 20 hrs by broth microdilution method; assay type: functional; settings: NCTC 12201, 20 h
Procedure, shortened: (§1)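 Broth microdilution in Tryptic Soy Broth; growth read as OD600 after 20 h. MIC taken as the lowest drug concentration giving OD600 below 0.1. Run in triplicate.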

Pseudomonas aeruginosa [2] = test: Ratio of MIC for Pseudomonas aeruginosa NCTC 13437 in absence of Pa-beta-N to MIC for Pseudomonas aeruginosa NCTC 13437 in presence of Pa-beta-N; assay type: functional
Procedure, shortened: (§2)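 Both MICs were by TSB broth microdilution, with an OD600 <0.1 cutoff at 20 h.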

Acinetobacter baumannii [3] = test: Ratio of MIC for Acinetobacter baumannii ATCC 17978 in absence of PMBN to MIC for Acinetobacter baumannii ATCC 17978 in presence of PMBN; assay type: functional
Procedure, shortened: (§3)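 Fold change: MIC without divided by MIC with 30 μg/mL PMBN. Both MICs were by TSB broth microdilution, with an OD600 <0.1 cutoff at 20 h.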

Enterococcus faecalis [4] = test: Bactericidal activity against vancomycin-resistant Enterococcus faecalis NCTC 12201 at 4 times MIC after 10 hrs by Miles Misra dilution method; assay type: functional
Pseudomonas aeruginosa [5] = test: Antibacterial activity against Pseudomonas aeruginosa PAO1 after 20 hrs in the presence of Pa-beta-N and magnesium ions by broth microdilution method; assay type: functional; settings: PAO1, 20 h
Procedure, shortened: (§4)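 Broth microdilution in Tryptic Soy Broth, done in triplicate. Growth was read as OD600 after 20 h. MIC is the lowest drug concentration giving OD600 below 0.1.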

Enterococcus faecalis [6] = test: Bactericidal activity against vancomycin-resistant Enterococcus faecalis NCTC 12201 assessed as time required to kill bacteria by >6 log10CFU/ml at 4 times MIC by Miles Misra dilution method; assay type: functional
Procedure, shortened: (§5)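 Flasks of TSB inoculated at ~10^6 cfu/mL, compound added at 4 × MIC, shaken at 200 rpm and 37 °C. Samples taken at 1, 2, 4, 6 and 24 h and plated by Miles Misra dilution for CFU/mL. Bactericidal means a loss of >3 log CFU/mL. Three independent repeats, error bars SD.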

Enterococcus faecalis [7] = test: Antibacterial activity against vancomycin-sensitive Enterococcus faecalis NCTC 775 after 20 hrs by broth microdilution method; assay type: functional; settings: NCTC 775, 20 h; procedure, shortened: as §4
Klebsiella pneumoniae [8] = test: Antibacterial activity against Klebsiella pneumoniae NCTC 13368 after 20 hrs in the presence of Pa-beta-N and magnesium ions by broth microdilution method; assay type: functional; settings: NCTC 13368, 20 h; procedure, shortened: as §4
[9] = Cytotoxicity against human HeLa cells assessed as cell viability at 25 uM after 24 hrs by MTT assay; assay type: cell-based; settings: read-out: Activity
Procedure, shortened: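 HeLa cells, 10000 per well, were grown at 37 °C in 5% CO2 and allowed to settle for 24 h. Compound was then added in triplicate for 24 h of continuous exposure. Viability was read by MTT colorimetry, with absorbance at 570 nm.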

Pseudomonas aeruginosa [10] = test: Ratio of MIC for Pseudomonas aeruginosa PAO1 in absence of PMBN to MIC for Pseudomonas aeruginosa PAO1 in presence of PMBN; assay type: functional; procedure, shortened: as §3
Acinetobacter baumannii [11] = test: Antibacterial activity against Acinetobacter baumannii AYE after 20 hrs in the presence of PMBN by broth microdilution method; assay type: functional; procedure, shortened: as §4
Klebsiella pneumoniae [12] = test: Antibacterial activity against Klebsiella pneumoniae M6 after 20 hrs in the presence of Pa-beta-N and magnesium ions by broth microdilution method; assay type: functional; settings: M6, 20 h; procedure, shortened: as §4
Staphylococcus aureus [13] = test: Antibacterial activity against methicillin-resistant Staphylococcus aureus EMRSA-15 after 20 hrs by broth microdilution method; assay type: functional; settings: EMRSA-15, 20 h; procedure, shortened: as §1
Pseudomonas aeruginosa [14] = test: Ratio of MIC for Pseudomonas aeruginosa NCTC 13437 in absence of PMBN to MIC for Pseudomonas aeruginosa NCTC 13437 in presence of PMBN; assay type: functional; procedure, shortened: as §3
Klebsiella pneumoniae [15] = test: Antibacterial activity against Klebsiella pneumoniae M6 after 20 hrs in the presence of PMBN by broth microdilution method; assay type: functional; settings: M6, 20 h; procedure, shortened: as §4
Pseudomonas aeruginosa [16] = test: Antibacterial activity against Pseudomonas aeruginosa NCTC 13437 after 20 hrs in the presence of Pa-beta-N and magnesium ions by broth microdilution method; assay type: functional; settings: NCTC 13437, 20 h; procedure, shortened: as §4
Pseudomonas aeruginosa [17] = test: Antibacterial activity against Pseudomonas aeruginosa NCTC 13437 after 20 hrs in the presence of PMBN by broth microdilution method; assay type: functional; settings: NCTC 13437, 20 h; procedure, shortened: as §4
Staphylococcus aureus [18] = test: Antibacterial activity against methicillin-resistant Staphylococcus aureus MRSA252 after 20 hrs by broth microdilution method; assay type: functional; settings: MRSA252, 20 h; procedure, shortened: as §1
Acinetobacter baumannii [19] = test: Ratio of MIC for Acinetobacter baumannii ATCC 17978 in absence of Pa-beta-N to MIC for Acinetobacter baumannii ATCC 17978 in presence of Pa-beta-N; assay type: functional; procedure, shortened: as §2
Klebsiella pneumoniae [20] = test: Antibacterial activity against Klebsiella pneumoniae NCTC 13368 after 20 hrs in the presence of PMBN by broth microdilution method; assay type: functional; settings: NCTC 13368, 20 h; procedure, shortened: as §4
Pseudomonas aeruginosa [21] = test: Antibacterial activity against Pseudomonas aeruginosa NCTC 13437 after 20 hrs by broth microdilution method; assay type: functional; settings: NCTC 13437, 20 h; procedure, shortened: as §4
Staphylococcus aureus [22] = test: Antibacterial activity against methicillin-sensitive Staphylococcus aureus ATCC 9144 after 20 hrs by broth microdilution method; assay type: functional; settings: ATCC 9144, 20 h; procedure, shortened: as §4
[23] = Stabilization of FAM/TAMRA-labeled AT-rich DNA duplex (unknown origin) assessed as change in melting temperature at 5 uM by FRET-based assay
Procedure, shortened: (§6)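 FRET melting of a FAM/TAMRA-labelled AT-rich oligonucleotide, 400 nM working solution in 50 mM potassium, 50 mM cacodylate, pH 7.4. DNA was annealed at 85 °C for 6 min, then held at 25 °C for 5 h, and mixed 1:1 with sample. Fluorescence was read every 0.5 °C from 30 to 100 °C, with a 30 s hold per step. ΔTm is measured against the blank, in triplicate.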

Enterococcus faecium = test: Antibacterial activity against vancomycin-resistant Enterococcus faecium NCTC 12204 after 20 hrs by broth microdilution method; assay type: functional; settings: NCTC 12204, 20 h; procedure, shortened: as §1
Pseudomonas aeruginosa [24] = test: Antibacterial activity against Pseudomonas aeruginosa PAO1 after 20 hrs by broth microdilution method; assay type: functional; settings: PAO1, 20 h; procedure, shortened: as §4
Klebsiella pneumoniae [25] = test: Antibacterial activity against Klebsiella pneumoniae NCTC 13368 after 20 hrs by broth microdilution method; assay type: functional; settings: NCTC 13368, 20 h; procedure, shortened: as §4
Klebsiella pneumoniae [26] = test: Antibacterial activity against Klebsiella pneumoniae M6 after 20 hrs by broth microdilution method; assay type: functional; settings: M6, 20 h; procedure, shortened: as §4
Acinetobacter baumannii [27] = test: Ratio of MIC for Acinetobacter baumannii AYE in absence of PMBN to MIC for Acinetobacter baumannii AYE in presence of PMBN; assay type: functional; procedure, shortened: as §3
Acinetobacter baumannii [28] = test: Antibacterial activity against Acinetobacter baumannii ATCC 17978 after 20 hrs in the presence of PMBN by broth microdilution method; assay type: functional; settings: ATCC 17978, 20 h; procedure, shortened: as §4
Klebsiella pneumoniae [29] = test: Ratio of MIC for Klebsiella pneumoniae M6 in absence of Pa-beta-N to MIC for Klebsiella pneumoniae M6 in presence of Pa-beta-N; assay type: functional; procedure, shortened: as §2
Staphylococcus aureus [30] = test: Bactericidal activity against methicillin-resistant Staphylococcus aureus EMRSA-15 at 4 times MIC after 10 hrs by Miles Misra dilution method; assay type: functional
Staphylococcus aureus [31] = test: Bactericidal activity against methicillin-resistant Staphylococcus aureus EMRSA-15 assessed as time required to kill bacteria by >6 log10CFU/ml at 4 times MIC by Miles Misra dilution method; assay type: functional; procedure, shortened: as §5
Klebsiella pneumoniae [32] = test: Ratio of MIC for Klebsiella pneumoniae M6 in absence of PMBN to MIC for Klebsiella pneumoniae M6 in presence of PMBN; assay type: functional; procedure, shortened: as §3
Pseudomonas aeruginosa [33] = test: Antibacterial activity against Pseudomonas aeruginosa PAO1 after 20 hrs in the presence of PMBN by broth microdilution method; assay type: functional; settings: PAO1, 20 h; procedure, shortened: as §4
Klebsiella pneumoniae [34] = test: Ratio of MIC for Klebsiella pneumoniae NCTC 13368 in absence of Pa-beta-N to MIC for Klebsiella pneumoniae NCTC 13368 in presence of Pa-beta-N; assay type: functional; procedure, shortened: as §2
Acinetobacter baumannii [35] = test: Antibacterial activity against Acinetobacter baumannii ATCC 17978 after 20 hrs by broth microdilution method; assay type: functional; settings: ATCC 17978, 20 h; procedure, shortened: as §4
Acinetobacter baumannii [36] = test: Antibacterial activity against Acinetobacter baumannii ATCC 17978 after 20 hrs in the presence of Pa-beta-N and magnesium ions by broth microdilution method; assay type: functional; settings: ATCC 17978, 20 h; procedure, shortened: as §4
Acinetobacter baumannii [37] = test: Antibacterial activity against Acinetobacter baumannii AYE after 20 hrs by broth microdilution method; assay type: functional; procedure, shortened: as §4
Acinetobacter baumannii [38] = test: Ratio of MIC for Acinetobacter baumannii AYE in absence of Pa-beta-N to MIC for Acinetobacter baumannii AYE in presence of Pa-beta-N; assay type: functional; procedure, shortened: as §2
[39] = Stabilization of FAM/TAMRA-labeled AT-rich DNA duplex (unknown origin) assessed as change in melting temperature at 1 uM by FRET-based assay; procedure, shortened: as §6
Acinetobacter baumannii [40] = test: Antibacterial activity against Acinetobacter baumannii AYE after 20 hrs in the presence of Pa-beta-N and magnesium ions by broth microdilution method; assay type: functional; procedure, shortened: as §4
Klebsiella pneumoniae [41] = test: Ratio of MIC for Klebsiella pneumoniae NCTC 13368 in absence of PMBN to MIC for Klebsiella pneumoniae NCTC 13368 in presence of PMBN; assay type: functional; procedure, shortened: as §3

Q: With `Cc1nc2ccc(C(=O)Nc3cccc(-c4ccc(-n5c(C)nc6cc(C(=O)NCCCCN(C)C)ccc65)nc4)c3)cc2[nH]1` as the compound, how does the MIC (Enterococcus faecalis [1]) read?
A: 0.25 µg/mL (≈ 0.416 µM)

Q: What about the Ratio (Pseudomonas aeruginosa [2]) of the same compound?
A: 2 - 4

Q: And the Ratio (Acinetobacter baumannii [3])?
A: 2

Q: And the Activity (Enterococcus faecalis [4])?
A: inactive

Q: What about the MIC (Pseudomonas aeruginosa [5]) of the same compound?
A: > 32 µg/mL

Q: What about the Time (Enterococcus faecalis [6]) of the same compound?
A: 2 h

Q: And the MIC (Enterococcus faecalis [7])?
A: 0.5 µg/mL (≈ 0.832 µM)

Q: And the MIC (Klebsiella pneumoniae [8])?
A: 32 µg/mL

Q: And the viability at 24 h, 25 µM [9]?
A: > 98%

Q: What about the Ratio (Pseudomonas aeruginosa [10]) of the same compound?
A: >16

Q: And the MIC (Acinetobacter baumannii [11])?
A: 8 µg/mL

Q: What about the MIC (Klebsiella pneumoniae [12]) of the same compound?
A: 16 µg/mL

Q: What about the MIC (Staphylococcus aureus [13]) of the same compound?
A: 1 µg/mL (≈ 1.66 µM)

Q: What about the Ratio (Pseudomonas aeruginosa [14]) of the same compound?
A: >16

Q: What about the MIC (Klebsiella pneumoniae [15]) of the same compound?
A: 16 µg/mL

Q: What about the MIC (Pseudomonas aeruginosa [16]) of the same compound?
A: > 32 µg/mL

Q: And the MIC (Pseudomonas aeruginosa [17])?
A: 16 µg/mL

Q: And the MIC (Staphylococcus aureus [18])?
A: 2 µg/mL (≈ 3.33 µM)

Q: What about the Ratio (Acinetobacter baumannii [19]) of the same compound?
A: 2 - 4

Q: What about the MIC (Klebsiella pneumoniae [20]) of the same compound?
A: 32 µg/mL

Q: What about the MIC (Pseudomonas aeruginosa [21]) of the same compound?
A: > 32 µg/mL

Q: And the MIC (Staphylococcus aureus [22])?
A: 0.5 µg/mL (≈ 0.832 µM)

Q: And the deltaTm [23]?
A: 0.6 °C

Q: What about the MIC (Enterococcus faecium) of the same compound?
A: ≤ 0.125 µg/mL

Q: And the MIC (Pseudomonas aeruginosa [24])?
A: > 32 µg/mL

Q: What about the MIC (Klebsiella pneumoniae [25]) of the same compound?
A: > 32 µg/mL

Q: What about the MIC (Klebsiella pneumoniae [26]) of the same compound?
A: > 32 µg/mL

Q: What about the Ratio (Acinetobacter baumannii [27]) of the same compound?
A: 2

Q: What about the MIC (Acinetobacter baumannii [28]) of the same compound?
A: 8 µg/mL

Q: What about the Ratio (Klebsiella pneumoniae [29]) of the same compound?
A: >=4

Q: And the Activity (Staphylococcus aureus [30])?
A: inactive

Q: What about the Time (Staphylococcus aureus [31]) of the same compound?
A: 2 h

Q: And the Ratio (Klebsiella pneumoniae [32])?
A: 4

Q: And the MIC (Pseudomonas aeruginosa [33])?
A: 16 µg/mL

Q: What about the Ratio (Klebsiella pneumoniae [34]) of the same compound?
A: 2 - 4

Q: What about the MIC (Acinetobacter baumannii [35]) of the same compound?
A: > 32 µg/mL

Q: What about the MIC (Acinetobacter baumannii [36]) of the same compound?
A: 8 µg/mL

Q: And the MIC (Acinetobacter baumannii [37])?
A: > 32 µg/mL

Q: What about the Ratio (Acinetobacter baumannii [38]) of the same compound?
A: 2 - 4

Q: What about the deltaTm [39] of the same compound?
A: 0.3 °C

Q: And the MIC (Acinetobacter baumannii [40])?
A: 16 µg/mL

Q: And the Ratio (Klebsiella pneumoniae [41])?
A: 4
